From paper PMC2741613 (Journal of the American Chemical Society, 2009)
Where two headings read alike, the source gives them in different places. Non-standard residues stand in square brackets, D forms with d. Residues, ends and D or L forms follow the SMILES beside them. F2Pmp = N[CH](Cc1ccc(C(F)(F)P(=O)(O)O)cc1)C(=O)O

Key:
[1] = target: T1, TC-PTP (Homo sapiens, UniProt P17706); experiment: TC-PTP-catalyzed pNPP hydrolysis inhibition; type: biochemical; conditions: for IC50: pNPP 2 mM, pH 7.0, 25 °C; for fold enhancement relative to parent compound 5: IC50/affinity for TC-PTP versus compound 5
T1 sequence (P17706 1-415): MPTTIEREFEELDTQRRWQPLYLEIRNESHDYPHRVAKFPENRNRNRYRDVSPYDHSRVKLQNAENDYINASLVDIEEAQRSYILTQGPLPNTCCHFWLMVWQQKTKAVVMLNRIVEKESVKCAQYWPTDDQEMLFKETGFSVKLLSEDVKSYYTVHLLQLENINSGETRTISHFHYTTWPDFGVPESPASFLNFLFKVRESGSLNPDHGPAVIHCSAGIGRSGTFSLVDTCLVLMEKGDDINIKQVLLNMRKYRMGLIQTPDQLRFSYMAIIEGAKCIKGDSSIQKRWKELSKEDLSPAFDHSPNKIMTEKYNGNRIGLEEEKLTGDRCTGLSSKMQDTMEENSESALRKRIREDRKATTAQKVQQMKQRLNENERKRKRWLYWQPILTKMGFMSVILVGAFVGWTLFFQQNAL
In short: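 IC50: enzyme added last (10 nM or 0.4 nM final) to 2 mM pNPP (Km) plus varied test compound, 30 min at room temperature, NaOH quench, A405. Reversibility: enzyme preincubated with test compound 30 min before pNPP. Mode/Ki: 0.4 nM enzyme, varied pNPP and inhibitor, kinetic fit.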

[2] = system: tyrosine phosphorylation of EGFR in PTP1B−/− mouse embryo fibroblast cells; experiment: EGF-stimulated EGFR phosphorylation in cells; type: cell-based; conditions: 200 nM
In short: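 PTP1B−/− mouse embryo fibroblasts were given test compound for 2 hr, then EGF 2 ng/mL for 10 min. Lysis in HEPES pH 7.4 buffer with pervanadate, fluoride and protease inhibitors, cleared at 15,000 rpm for 10 min, protein by BCA. EGFR immunoprecipitated from 1 mg lysate (4 °C, 2 h; protein A/G 2 h). SDS-PAGE, anti-pTyr immunoblot, ECL detection.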

IC50 ([1]; read-out: IC50 for TC-PTP) [nM]	IC50 ([1]; read-out: IC50 for the TC-PTP-catalyzed reaction) [nM]	Structure (SMILES)	fold enhancement relative to parent compound 5 [1] [fold]	effect on EGFR phosphorylation [2]
	160 ± 20	CCc1ccc(C(=O)NCCCCC(NC(=O)C(Cc2ccc(C(F)(F)P(=O)(O)O)cc2)NC(C)=O)C(N)=O)cc1 (stereo not shown) [Compound 6]	12.5	
> 1000		CCc1ccc(C(=O)NCCCCC(NC(=O)C(Cc2ccccc2)NC(=O)C(Cc2ccccc2)NC(=O)COC2CC(C)CCC2C(C)C)C(N)=O)cc1 (stereo not shown) [Compound 9]		no effect
20000		O=C(N[C@@H](Cc1ccc(C(F)(F)P(=O)(O)O)cc1)C(=O)O)OCC1c2ccccc2-c2ccccc21 [Fmoc-F2Pmp-OH, reference compound]		

More lines, now with the values behind:

Structure (SMILES)	IC50 ([1]; read-out: IC50 for TC-PTP) [nM]	IC50 ([1]; read-out: IC50 for the TC-PTP-catalyzed reaction) [nM]	fold enhancement relative to parent compound 5 [1] [fold]	effect on EGFR phosphorylation [2]
CC(=O)NCCCCC(NC(=O)C(Cc1ccc(C(F)(F)P(=O)(O)O)cc1)NC(C)=O)C(N)=O (stereo not shown) [Compound 5] (Ac-[F2Pmp]-Lys(Ac)-NH2; configuration not given here)	2000			
CCc1ccc(C(=O)NCCCCC(NC(=O)C(Cc2ccc(C(F)(F)P(=O)(O)O)cc2)NC(=O)C(Cc2ccccc2)NC(C)=O)C(N)=O)cc1 (stereo not shown) [Compound 7]			77	
